Measurements published in ChEMBL document CHEMBL5244270, “Selective Inhibitors of G2019S-LRRK2 Kinase Activity” (J Med Chem, 2020).

molecular target: T1, Leucine-rich repeat serine/threonine-protein kinase 2 (Homo sapiens, UniProt Q5S007); experiment: Inhibition of human wild type LRRK2 expressed in HEK293 cells assessed as reduction in pS1292 phosphorylation incubated for 2 hrs by MSD analysis; format: cell-based
Outline: (§1)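 HEK293 cells stably expressing WT or G2019S LRRK2 (30−50K/well, DMEM with 1% serum) were treated for 2 h at 37 °C and lysed with phosphatase inhibitors. LRRK2 was captured on anti-LRRK2-coated MSD plates overnight at 4 °C. Detection used rabbit anti-pS1292 (1:400) and Sulfo-Tag anti-rabbit, with an electrochemiluminescence read-out. IC50 is the geometric mean of at least two independent experiments.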

T1 sequence (Q5S007 whole entry): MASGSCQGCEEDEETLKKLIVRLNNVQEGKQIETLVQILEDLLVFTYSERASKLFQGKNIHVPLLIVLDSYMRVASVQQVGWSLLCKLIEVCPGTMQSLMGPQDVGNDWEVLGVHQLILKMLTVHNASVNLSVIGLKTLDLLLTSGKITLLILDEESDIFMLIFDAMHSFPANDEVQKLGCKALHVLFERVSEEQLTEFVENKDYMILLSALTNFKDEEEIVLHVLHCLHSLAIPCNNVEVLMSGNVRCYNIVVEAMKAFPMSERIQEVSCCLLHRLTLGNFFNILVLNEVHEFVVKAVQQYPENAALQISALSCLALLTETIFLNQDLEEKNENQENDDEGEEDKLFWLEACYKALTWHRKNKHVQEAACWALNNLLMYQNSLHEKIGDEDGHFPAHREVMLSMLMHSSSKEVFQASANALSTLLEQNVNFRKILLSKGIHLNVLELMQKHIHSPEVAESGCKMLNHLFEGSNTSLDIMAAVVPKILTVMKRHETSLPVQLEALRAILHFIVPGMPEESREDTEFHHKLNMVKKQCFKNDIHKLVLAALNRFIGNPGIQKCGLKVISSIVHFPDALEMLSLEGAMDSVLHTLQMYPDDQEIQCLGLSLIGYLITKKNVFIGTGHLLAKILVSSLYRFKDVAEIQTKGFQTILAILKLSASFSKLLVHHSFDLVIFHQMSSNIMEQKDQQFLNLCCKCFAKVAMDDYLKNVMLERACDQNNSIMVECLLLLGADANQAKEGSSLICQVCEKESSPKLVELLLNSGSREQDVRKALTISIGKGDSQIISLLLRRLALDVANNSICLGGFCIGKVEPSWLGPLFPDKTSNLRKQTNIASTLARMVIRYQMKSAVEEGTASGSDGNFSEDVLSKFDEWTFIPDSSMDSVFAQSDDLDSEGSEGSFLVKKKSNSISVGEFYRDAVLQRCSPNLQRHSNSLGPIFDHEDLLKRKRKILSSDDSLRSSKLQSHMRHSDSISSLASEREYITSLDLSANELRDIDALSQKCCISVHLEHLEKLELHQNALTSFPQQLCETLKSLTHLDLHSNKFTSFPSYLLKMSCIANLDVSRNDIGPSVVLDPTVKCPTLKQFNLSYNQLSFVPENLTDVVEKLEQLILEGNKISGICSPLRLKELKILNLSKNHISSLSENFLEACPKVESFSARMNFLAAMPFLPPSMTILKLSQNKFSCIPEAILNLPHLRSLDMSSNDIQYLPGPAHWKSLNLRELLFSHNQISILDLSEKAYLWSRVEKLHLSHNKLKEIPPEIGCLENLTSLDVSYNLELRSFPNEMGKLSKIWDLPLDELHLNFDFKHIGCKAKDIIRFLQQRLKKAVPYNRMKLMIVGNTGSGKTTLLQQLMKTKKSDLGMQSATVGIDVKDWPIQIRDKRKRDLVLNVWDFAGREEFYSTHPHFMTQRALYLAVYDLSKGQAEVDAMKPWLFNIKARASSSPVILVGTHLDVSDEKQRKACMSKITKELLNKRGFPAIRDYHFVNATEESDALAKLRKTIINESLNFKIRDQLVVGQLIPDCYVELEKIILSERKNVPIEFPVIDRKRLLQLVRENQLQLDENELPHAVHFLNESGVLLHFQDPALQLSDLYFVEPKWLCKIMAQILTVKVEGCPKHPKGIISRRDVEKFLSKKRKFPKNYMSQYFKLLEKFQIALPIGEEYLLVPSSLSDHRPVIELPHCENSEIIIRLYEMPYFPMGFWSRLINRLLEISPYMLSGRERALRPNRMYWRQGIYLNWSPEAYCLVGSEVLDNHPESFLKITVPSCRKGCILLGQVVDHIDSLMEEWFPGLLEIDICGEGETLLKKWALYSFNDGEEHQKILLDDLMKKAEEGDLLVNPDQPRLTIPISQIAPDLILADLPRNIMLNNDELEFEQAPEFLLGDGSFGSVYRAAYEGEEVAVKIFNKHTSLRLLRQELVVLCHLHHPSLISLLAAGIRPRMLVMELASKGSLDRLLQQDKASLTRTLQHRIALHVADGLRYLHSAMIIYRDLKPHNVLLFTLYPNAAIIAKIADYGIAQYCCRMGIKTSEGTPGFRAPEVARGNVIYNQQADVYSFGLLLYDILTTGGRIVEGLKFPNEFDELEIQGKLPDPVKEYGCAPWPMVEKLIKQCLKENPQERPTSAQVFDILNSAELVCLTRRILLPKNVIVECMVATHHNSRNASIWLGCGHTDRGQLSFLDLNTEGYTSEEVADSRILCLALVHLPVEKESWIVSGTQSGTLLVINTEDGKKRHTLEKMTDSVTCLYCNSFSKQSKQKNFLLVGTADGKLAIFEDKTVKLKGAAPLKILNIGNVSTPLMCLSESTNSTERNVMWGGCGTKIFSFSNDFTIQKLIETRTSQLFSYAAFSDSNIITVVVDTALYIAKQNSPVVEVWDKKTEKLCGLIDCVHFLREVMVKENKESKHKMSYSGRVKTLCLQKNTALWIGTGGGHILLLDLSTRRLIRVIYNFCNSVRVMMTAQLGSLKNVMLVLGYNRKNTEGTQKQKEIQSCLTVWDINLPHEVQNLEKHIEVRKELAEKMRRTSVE

SMILES | IC50 [nM]
CC1=C(C(=O)Nc2ccc3[nH]nc(-c4nc5ccccc5[nH]4)c3c2)Cn2nnnc2N1C | 242
CC1=C(C(=O)Nc2ccc3[nH]nc(-c4ccnc(N5CCOCC5)c4)c3c2)Cn2nnnc2N1C | 74.4
CC1=C(C(=O)Nc2ccc3[nH]nc(-c4ccncc4)c3c2)[C@@H](C)n2nnnc2N1C | 272
CC1=C(C(=O)Nc2ccc3[nH]nc(-c4ccnc(N5CCOCC5)c4)c3c2)[C@@H](C)n2nnnc2N1C | 20.9

molecular target: T2, Leucine-rich repeat serine/threonine-protein kinase 2 (Homo sapiens, UniProt Q5S007, G2019S); experiment: Inhibition of N-terminal GST-fused human LRRK2 G2019S mutant using fluorescein-labeled LRRKtide as substrate preincubated for 15 mins followed by substrate addition and measured after 1 hr by TR-FRET assay
Outline: (§2)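 Purified truncated LRRK2, WT or G2019S, at 2 nM nominal was preincubated with inhibitor for 15 min. LRRKtide (0.4 μM) and ATP (25 μM) were then added for 1 h. The reaction was stopped with 10 mM EDTA plus 2 nM Tb-anti-pLRRKtide antibody, and TR-FRET was read. IC50 is the geometric mean of at least two independent experiments.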

T2 sequence (Q5S007 whole entry G2019S, the tested form may be a part): as the sequence (Q5S007 whole entry) above, with G2019S counted along it

SMILES | IC50 [nM]
CC1=C(C(=O)Nc2ccc3[nH]nc(C)c3c2)C(C)(C)n2nnnc2N1C | 0.8
CC1=C(C(=O)Nc2ccc3[nH]nc(-c4ccnc(N5CCOCC5)c4)c3c2)[C@H](C)n2nnnc2N1C | < 0.2
CC1=C(C(=O)Nc2ccc3[nH]nc(-c4nc5ccccc5[nH]4)c3c2)Cn2nnnc2N1C | < 0.2
CC1=C(C(=O)Nc2ccc3[nH]ncc3c2)Cn2nnnc2N1C(=O)N(C)C | 53
CC1=C(C(=O)Nc2ccc3[nH]c(=O)n(C)c3c2)[C@@H](C)n2nnnc2N1C | 58
CC1=C(C(=O)Nc2ccc3[nH]ncc3c2)Cn2nnnc2N1CCN1CCOCC1 | 4650
CCCC(=O)Nc1n[nH]c2ccc(NC(=O)C3=C(C)N(C)c4nnnn4C3)cc12 | 1190
CC1=C(C(=O)Nc2ccc3cnc(C)n3c2)Cn2nnnc2N1C | 3120
CC1=C(C(=O)Nc2ccc3[nH]cnc3c2)Cn2nnnc2N1C | > 10000
CC1=C(C(=O)Nc2ccc3[nH]nc(NC(=O)c4ccccc4)c3c2)Cn2nnnc2N1C | 3
CC1=C(C(=O)Nc2ccc3[nH]nc(Br)c3c2)Cn2nnnc2N1C | 2.4
CC1=C(C(=O)Nc2ccc3c(N)nccc3c2)[C@@H](C)n2nnnc2N1C | 12
CC1=C(C(=O)Nc2ccc3[nH]ncc3c2)C(C)(C)n2nnnc2N1C | 12
CC1=C(C(=O)Nc2ccc3[nH]ncc3c2)Cn2nnnc2N1c1ccccc1 | 2.6
CN1C=C(C(=O)Nc2ccc3[nH]ncc3c2)Cn2nnnc21 | > 10000
CC1=C(C(=O)Nc2ccc3[nH]nc(C)c3c2)[C@H](C)n2nnnc2N1C | 51
CC1=C(C(=O)Nc2ccc3[nH]nc(-c4ccnc(N5CCOCC5)c4)c3c2)Cn2nnnc2N1C | < 0.2
CC1=C(C(=O)Nc2ccc3[nH]nc(-c4ccncc4)c3c2)[C@@H](C)n2nnnc2N1C | < 0.2
CC1=C(C(=O)Nc2ccc3[nH]nc(-c4ccnc(N5CCOCC5)c4)c3c2)[C@@H](C)n2nnnc2N1C | < 0.2

species on record: Homo sapiens; experiment: Selectivity ratio of IC50 for inhibition of human wild type LRRK2 expressed in HEK293 cells assessed as reduction in pS1292 phosphorylation to IC50 for inhibition of human LRRK2 G2019S mutant expressed in HEK293 cells assessed as reduction in pS1292 phosphorylation; format: cell-based; outline: as §1

SMILES | Ratio IC50
CC1=C(C(=O)Nc2ccc3[nH]nc(-c4nc5ccccc5[nH]4)c3c2)Cn2nnnc2N1C | 12
CC1=C(C(=O)Nc2ccc3[nH]nc(-c4ccnc(N5CCOCC5)c4)c3c2)Cn2nnnc2N1C | 8
CC1=C(C(=O)Nc2ccc3[nH]nc(-c4ccncc4)c3c2)[C@@H](C)n2nnnc2N1C | 22
CC1=C(C(=O)Nc2ccc3[nH]nc(-c4ccnc(N5CCOCC5)c4)c3c2)[C@@H](C)n2nnnc2N1C | 18

species on record: Homo sapiens; experiment: Selectivity ratio of IC50 for inhibition of human wild type LRRK2 expressed in HEK293 cells to IC50 for inhibition of human LRRK2 G2019S mutant expressed in HEK293; format: cell-based
Outline: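 HEK293 cells stably expressing WT or G2019S LRRK2 (100 000/well, EMEM with 1% FBS) were dosed about 24 h after plating, for 2 h. They were lysed in 1% SDS Tris buffer with protease and phosphatase inhibitors, and lysates were heated at 65 °C for 10 min. pThr73-Rab10, total Rab10, pS935 and total LRRK2 were quantified by immunoblot. IC50 is the geometric mean of at least two independent experiments.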

SMILES | Ratio IC50
CC1=C(C(=O)Nc2ccc3[nH]nc(-c4nc5ccccc5[nH]4)c3c2)Cn2nnnc2N1C | 157
CC1=C(C(=O)Nc2ccc3[nH]nc(-c4ccnc(N5CCOCC5)c4)c3c2)Cn2nnnc2N1C | 45
CC1=C(C(=O)Nc2ccc3[nH]nc(-c4ccncc4)c3c2)[C@@H](C)n2nnnc2N1C | 78
CC1=C(C(=O)Nc2ccc3[nH]nc(-c4ccnc(N5CCOCC5)c4)c3c2)[C@@H](C)n2nnnc2N1C | 27

molecular target: T2, Leucine-rich repeat serine/threonine-protein kinase 2; experiment: Inhibition of human LRRK2 G2019S mutant expressed in HEK293 cells assessed as reduction in pSer935 phosphorylation incubated for 2 hrs by HTRF analysis; format: cell-based
Outline: (§3)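 Stably transfected HEK293 cells expressing human WT or G2019S LRRK2 were seeded at 5K/well in DMEM with 1% serum on poly-D-lysine plates. Inhibitor in DMSO was added for 2 h at 37 °C. pS935 was detected by an HTRF kit. IC50 is the geometric mean of at least two independent experiments.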

SMILES | IC50 [nM]
CC1=C(C(=O)Nc2ccc3[nH]nc(-c4nc5ccccc5[nH]4)c3c2)Cn2nnnc2N1C | 21
CC1=C(C(=O)Nc2ccc3[nH]nc(-c4ccnc(N5CCOCC5)c4)c3c2)Cn2nnnc2N1C | 8.3
CC1=C(C(=O)Nc2ccc3[nH]nc(-c4ccncc4)c3c2)[C@@H](C)n2nnnc2N1C | 14.7
CC1=C(C(=O)Nc2ccc3[nH]nc(-c4ccnc(N5CCOCC5)c4)c3c2)[C@@H](C)n2nnnc2N1C | 2.4

molecular target: T1, Leucine-rich repeat serine/threonine-protein kinase 2; experiment: Inhibition of N-terminal GST-fused human wild type LRRK2 using fluorescein-labeled LRRKtide as substrate preincubated for 15 mins followed by substrate addition and measured after 1 hr by TR-FRET assay; outline: as §2

SMILES | IC50 [nM]
CC1=C(C(=O)Nc2ccc3[nH]nc(C)c3c2)C(C)(C)n2nnnc2N1C | 152
CC1=C(C(=O)Nc2ccc3[nH]nc(-c4ccnc(N5CCOCC5)c4)c3c2)[C@H](C)n2nnnc2N1C | 1
CC1=C(C(=O)Nc2ccc3[nH]nc(-c4nc5ccccc5[nH]4)c3c2)Cn2nnnc2N1C | 0.53
CC1=C(C(=O)Nc2ccc3[nH]ncc3c2)Cn2nnnc2N1C(=O)N(C)C | 888
CC1=C(C(=O)Nc2ccc3[nH]c(=O)n(C)c3c2)[C@@H](C)n2nnnc2N1C | 2870
CC1=C(C(=O)Nc2ccc3[nH]ncc3c2)Cn2nnnc2N1CCN1CCOCC1 | 6130
CCCC(=O)Nc1n[nH]c2ccc(NC(=O)C3=C(C)N(C)c4nnnn4C3)cc12 | > 10000
CC1=C(C(=O)Nc2ccc3cnc(C)n3c2)Cn2nnnc2N1C | > 10000
CC1=C(C(=O)Nc2ccc3[nH]cnc3c2)Cn2nnnc2N1C | > 10000
CC1=C(C(=O)Nc2ccc3[nH]nc(NC(=O)c4ccccc4)c3c2)Cn2nnnc2N1C | 108
CC1=C(C(=O)Nc2ccc3[nH]nc(Br)c3c2)Cn2nnnc2N1C | 96
CC1=C(C(=O)Nc2ccc3c(N)nccc3c2)[C@@H](C)n2nnnc2N1C | 581
CC1=C(C(=O)Nc2ccc3[nH]ncc3c2)C(C)(C)n2nnnc2N1C | 1300
CC1=C(C(=O)Nc2ccc3[nH]ncc3c2)Cn2nnnc2N1c1ccccc1 | 5.7
CN1C=C(C(=O)Nc2ccc3[nH]ncc3c2)Cn2nnnc21 | > 10000
CC1=C(C(=O)Nc2ccc3[nH]nc(C)c3c2)[C@H](C)n2nnnc2N1C | 1220
CC1=C(C(=O)Nc2ccc3[nH]nc(-c4ccnc(N5CCOCC5)c4)c3c2)Cn2nnnc2N1C | < 0.2
CC1=C(C(=O)Nc2ccc3[nH]nc(-c4ccncc4)c3c2)[C@@H](C)n2nnnc2N1C | < 0.2
CC1=C(C(=O)Nc2ccc3[nH]nc(-c4ccnc(N5CCOCC5)c4)c3c2)[C@@H](C)n2nnnc2N1C | < 0.2

species on record: Homo sapiens; experiment: Selectivity ratio of IC50 for inhibition of N-terminal GST-fused human wild type LRRK2 to IC50 for inhibition of N-terminal GST-fused human […] mutant; outline: as §2

SMILES | Ratio IC50
CC1=C(C(=O)Nc2ccc3[nH]nc(C)c3c2)C(C)(C)n2nnnc2N1C | 190
CC1=C(C(=O)Nc2ccc3[nH]nc(-c4ccnc(N5CCOCC5)c4)c3c2)[C@H](C)n2nnnc2N1C | > 5
CC1=C(C(=O)Nc2ccc3[nH]nc(-c4nc5ccccc5[nH]4)c3c2)Cn2nnnc2N1C | > 2.6
CC1=C(C(=O)Nc2ccc3[nH]ncc3c2)Cn2nnnc2N1C(=O)N(C)C | 17
CC1=C(C(=O)Nc2ccc3[nH]c(=O)n(C)c3c2)[C@@H](C)n2nnnc2N1C | 49.7
CC1=C(C(=O)Nc2ccc3[nH]ncc3c2)Cn2nnnc2N1CCN1CCOCC1 | 1.3
CCCC(=O)Nc1n[nH]c2ccc(NC(=O)C3=C(C)N(C)c4nnnn4C3)cc12 | > 8.4
CC1=C(C(=O)Nc2ccc3cnc(C)n3c2)Cn2nnnc2N1C | > 3.2
CC1=C(C(=O)Nc2ccc3[nH]nc(NC(=O)c4ccccc4)c3c2)Cn2nnnc2N1C | 35
CC1=C(C(=O)Nc2ccc3[nH]nc(Br)c3c2)Cn2nnnc2N1C | 40
CC1=C(C(=O)Nc2ccc3c(N)nccc3c2)[C@@H](C)n2nnnc2N1C | 48
CC1=C(C(=O)Nc2ccc3[nH]ncc3c2)C(C)(C)n2nnnc2N1C | 108
CC1=C(C(=O)Nc2ccc3[nH]ncc3c2)Cn2nnnc2N1c1ccccc1 | 2.2
CC1=C(C(=O)Nc2ccc3[nH]nc(C)c3c2)[C@H](C)n2nnnc2N1C | 24

molecular target: T1, Leucine-rich repeat serine/threonine-protein kinase 2; experiment: Inhibition of human wild type LRRK2 expressed in HEK293 cells assessed as reduction in pSer935 phosphorylation incubated for 2 hrs by HTRF analysis; format: cell-based; outline: as §3

SMILES | IC50 [nM]
CC1=C(C(=O)Nc2ccc3[nH]nc(-c4nc5ccccc5[nH]4)c3c2)Cn2nnnc2N1C | 3300
CC1=C(C(=O)Nc2ccc3[nH]nc(-c4ccnc(N5CCOCC5)c4)c3c2)Cn2nnnc2N1C | 377
CC1=C(C(=O)Nc2ccc3[nH]nc(-c4ccncc4)c3c2)[C@@H](C)n2nnnc2N1C | 1140
CC1=C(C(=O)Nc2ccc3[nH]nc(-c4ccnc(N5CCOCC5)c4)c3c2)[C@@H](C)n2nnnc2N1C | 65

molecular target: T2, Leucine-rich repeat serine/threonine-protein kinase 2; experiment: Inhibition of human LRRK2 G2019S mutant expressed in HEK293 cells assessed as reduction in pS1292 phosphorylation incubated for 2 hrs by MSD analysis; format: cell-based; outline: as §1

SMILES | IC50 [nM]
CC1=C(C(=O)Nc2ccc3[nH]nc(-c4nc5ccccc5[nH]4)c3c2)Cn2nnnc2N1C | 21
CC1=C(C(=O)Nc2ccc3[nH]nc(-c4ccnc(N5CCOCC5)c4)c3c2)Cn2nnnc2N1C | 9.2
CC1=C(C(=O)Nc2ccc3[nH]nc(-c4ccncc4)c3c2)[C@@H](C)n2nnnc2N1C | 12.1
CC1=C(C(=O)Nc2ccc3[nH]nc(-c4ccnc(N5CCOCC5)c4)c3c2)[C@@H](C)n2nnnc2N1C | 1.2
